The species entered for one assay is Homo sapiens. In words: Selectivity index, ratio of IC50 for full length recombinant human C-terminal FLAG-tagged HDAC1 expressed in sf9 cells to IC50 for full length recombinant human N-terminal GST-tagged HDAC6 expressed in baculovirus infected sf9 cells.
Another assay concerns RPMI-8226. The experiment in a line: cells. The format is functional, cell-based. The note with it: Homo sapiens, RPMI-8226, 72 h.
Assay [1] addresses T1, Histone deacetylase 1 (Homo sapiens, UniProt Q13547). The experiment in a line: Inhibition of full length recombinant human C-terminal FLAG-tagged HDAC1 expressed in sf9 cells preincubated for 5 mins followed by biotinylated H3K9-Ac substrate addition and measured after 60 mins by HTRF assay.
Assay [2] concerns the target Apoptosis regulator Bcl-2 (Homo sapiens, UniProt P10415). In words: Inhibition of FAM-Bid peptide binding to Bcl2 (unknown origin) by fluorescence polarization assay.
Assay [3] addresses T2, Protein deacetylase HDAC6 (Homo sapiens, UniProt Q9UBN7).
T2 sequence (Q9UBN7 whole entry): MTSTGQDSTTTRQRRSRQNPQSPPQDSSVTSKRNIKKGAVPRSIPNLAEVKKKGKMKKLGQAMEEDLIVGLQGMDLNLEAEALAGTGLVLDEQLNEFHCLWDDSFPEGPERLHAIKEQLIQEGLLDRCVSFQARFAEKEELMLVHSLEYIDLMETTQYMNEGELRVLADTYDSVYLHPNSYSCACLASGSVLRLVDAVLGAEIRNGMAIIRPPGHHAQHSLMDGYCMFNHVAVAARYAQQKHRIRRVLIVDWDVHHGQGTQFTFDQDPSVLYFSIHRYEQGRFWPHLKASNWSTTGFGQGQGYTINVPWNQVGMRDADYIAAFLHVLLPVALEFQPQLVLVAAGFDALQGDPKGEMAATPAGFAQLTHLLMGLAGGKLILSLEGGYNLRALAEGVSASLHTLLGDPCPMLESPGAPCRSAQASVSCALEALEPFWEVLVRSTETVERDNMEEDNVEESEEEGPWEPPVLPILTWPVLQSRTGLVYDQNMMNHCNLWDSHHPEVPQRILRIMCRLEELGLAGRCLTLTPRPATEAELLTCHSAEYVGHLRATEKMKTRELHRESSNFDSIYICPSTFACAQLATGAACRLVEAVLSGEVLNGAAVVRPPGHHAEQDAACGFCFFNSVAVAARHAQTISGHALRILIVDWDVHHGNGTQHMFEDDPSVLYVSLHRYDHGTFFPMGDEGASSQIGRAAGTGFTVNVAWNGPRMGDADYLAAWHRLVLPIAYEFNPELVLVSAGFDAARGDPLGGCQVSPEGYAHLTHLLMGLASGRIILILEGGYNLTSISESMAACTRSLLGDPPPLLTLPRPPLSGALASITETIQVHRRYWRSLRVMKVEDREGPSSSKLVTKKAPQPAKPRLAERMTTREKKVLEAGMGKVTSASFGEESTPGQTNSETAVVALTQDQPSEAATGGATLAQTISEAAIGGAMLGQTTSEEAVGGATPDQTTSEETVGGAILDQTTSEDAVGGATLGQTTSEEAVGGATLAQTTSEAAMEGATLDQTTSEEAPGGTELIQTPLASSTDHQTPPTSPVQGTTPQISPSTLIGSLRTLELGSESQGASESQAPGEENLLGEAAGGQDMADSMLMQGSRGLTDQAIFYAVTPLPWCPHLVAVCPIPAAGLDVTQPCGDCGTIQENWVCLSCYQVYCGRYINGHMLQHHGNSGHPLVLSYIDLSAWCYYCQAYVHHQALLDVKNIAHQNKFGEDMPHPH
The experiment in a line: Inhibition of full length recombinant human N-terminal GST-tagged HDAC6 expressed in baculovirus infected sf9 cells preincubated for 5 mins followed by biotinylated H3K9-Ac substrate addition and measured after 60 mins by HTRF assay.

Assay [4] deals with T3, Protein deacetylase HDAC6 (Homo sapiens) (UniProt Q9UBN7).
T3 sequence (whole entry): T2 sequence (Q9UBN7 whole entry)
In words: Inhibition of HDAC6 in human RPMI8226 cells assessed as increase in acetylated-tubulin level at 10 uM after 24 hrs by Western blot analysis. In kind it is cell-based. The procedure, abridged: (§1)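 RPMI-8226 cells exposed to compound at 10 μM for 24 h. Acetylated histone H3 and acetylated tubulin were then detected by immunoblot with specific antibodies.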

The test system of the next assay is U-266. In words: cells. In kind it is functional, cell-based. The settings on record: Homo sapiens, U-266, 72 h.
Assay [5] has as its target T1, Histone deacetylase 1. In words: Inhibition of HDAC1 in human RPMI8226 cells assessed as increase in acetylated-H3 level at 10 uM after 24 hrs by Western blot analysis. The format is cell-based. Summed up:
as §1

Molecules are shown by their SMILES. Active and inactive are the calls of the source. The rule behind the calls is not given here.

Sequence of Apoptosis regulator Bcl-2 (P10415 whole entry): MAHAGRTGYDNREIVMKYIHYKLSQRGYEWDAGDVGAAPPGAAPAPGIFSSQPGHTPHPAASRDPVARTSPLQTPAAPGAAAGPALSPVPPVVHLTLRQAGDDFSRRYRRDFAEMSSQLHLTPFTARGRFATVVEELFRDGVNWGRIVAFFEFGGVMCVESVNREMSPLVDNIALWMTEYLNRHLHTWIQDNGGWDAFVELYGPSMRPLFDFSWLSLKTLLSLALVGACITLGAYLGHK
T1 sequence (Q13547 whole entry): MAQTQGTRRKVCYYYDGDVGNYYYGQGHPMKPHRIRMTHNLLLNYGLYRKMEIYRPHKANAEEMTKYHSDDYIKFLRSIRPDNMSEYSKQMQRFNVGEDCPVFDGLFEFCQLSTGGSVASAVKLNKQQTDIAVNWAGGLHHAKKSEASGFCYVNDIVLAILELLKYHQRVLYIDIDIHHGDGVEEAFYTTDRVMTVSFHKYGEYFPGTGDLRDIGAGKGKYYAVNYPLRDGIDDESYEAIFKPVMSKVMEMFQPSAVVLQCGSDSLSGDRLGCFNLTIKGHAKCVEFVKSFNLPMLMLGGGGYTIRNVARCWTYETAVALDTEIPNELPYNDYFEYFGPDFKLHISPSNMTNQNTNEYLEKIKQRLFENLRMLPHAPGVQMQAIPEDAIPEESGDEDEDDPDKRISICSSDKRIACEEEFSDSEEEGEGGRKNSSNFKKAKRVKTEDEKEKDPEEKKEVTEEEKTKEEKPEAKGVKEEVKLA

Take `CC1(C)CCC(CN2CCN(c3ccc(C(=O)NS(=O)(=O)c4ccc(NCCCCCC(=O)NO)c([N+](=O)[O-])c4)c(Oc4cnc5[nH]ccc5c4)c3)CC2)=C(c2ccc(Cl)cc2)C1`: the Ratio IC50 in the assay filed under Homo sapiens is more than 10. For the same compound, the concentration for half-maximal inhibition (IC50) is 300 nM in the assay on RPMI-8226; 847 nM at Histone deacetylase 1 [1]; 230 nM in assay [2]; 28 nM in assay [3]; 27100 nM with U-266. Also, the inhibition result in assay [4] is “Active”.

Regarding `CC1(C)CCC(CN2CCN(c3ccc(C(=O)NS(=O)(=O)c4ccc(NCC5CCOCC5)c([N+](=O)[O-])c4)c(Oc4cnc5[nH]ccc5c4)c3)CC2)=C(c2ccc(Cl)cc2)C1` [VENETOCLAX], the IC50 in the assay on RPMI-8226 came to 2700 nM; in the assay on U-266, 94000 nM.

In the case of `CC1(C)CCC(CN2CCN(c3ccc(C(=O)NS(=O)(=O)c4ccc(NCCCCCCCC(=O)NO)c([N+](=O)[O-])c4)c(Oc4cnc5[nH]ccc5c4)c3)CC2)=C(c2ccc(Cl)cc2)C1`, the Ratio IC50 in the assay filed under Homo sapiens is more than 10. In addition, the half-maximal inhibitory concentration (IC50) in the assay with RPMI-8226 was determined as 200 nM; on Histone deacetylase 1 [1], 281 nM; in assay [2], 250 nM; in assay [3] it was 19 nM; in the assay with U-266, 8700 nM. Also, the inhibition result (on Histone deacetylase 1 [5]; in assay [4]) was “Active” throughout.

As for `CC1(C)CCC(CN2CCN(c3ccc(C(=O)NS(=O)(=O)c4ccc(NCCCCCCC(=O)NO)c([N+](=O)[O-])c4)c(Oc4cnc5[nH]ccc5c4)c3)CC2)=C(c2ccc(Cl)cc2)C1`, the Ratio IC50 in the assay filed under Homo sapiens is more than 10. The IC50 was 300 nM in the assay with RPMI-8226; 665 nM at Histone deacetylase 1 [1]; 240 nM in assay [2]; 28 nM in assay [3]; 9800 nM in the assay with U-266. In assay [4], the inhibition result is “Active”.

With `CC1(C)CCC(CN2CCN(c3ccc(C(=O)NS(=O)(=O)c4ccc(NCCC(=O)NO)c([N+](=O)[O-])c4)c(Oc4cnc5[nH]ccc5c4)c3)CC2)=C(c2ccc(Cl)cc2)C1`, the IC50 (at Histone deacetylase 1 [1]; in assay [3]) was more than 1000 nM each time.

Consider `O=C(CCCCCCNC(=O)c1cnc(N(c2ccccc2)c2ccccc2)nc1)NO` [RICOLINOSTAT], for which the IC50 in the assay on RPMI-8226 amounted to 11000 nM; in the assay with U-266, 21200 nM.

With `CC1(C)CCC(CN2CCN(c3ccc(C(=O)NS(=O)(=O)c4ccc(NCCCC(=O)NO)c([N+](=O)[O-])c4)c(Oc4cnc5[nH]ccc5c4)c3)CC2)=C(c2ccc(Cl)cc2)C1`, the IC50 (at Histone deacetylase 1 [1]; in assay [3]) was more than 1000 nM each time.

For `CC1(C)CCC(CN2CCN(c3ccc(C(=O)NS(=O)(=O)c4ccc(NCCCCC(=O)NO)c([N+](=O)[O-])c4)c(Oc4cnc5[nH]ccc5c4)c3)CC2)=C(c2ccc(Cl)cc2)C1`, the concentration for half-maximal inhibition (IC50) (at Histone deacetylase 1 [1]; in assay [3]) was more than 1000 nM each time.

On to `CC1(C)CCC(CN2CCN(c3ccc(C(=O)NS(=O)(=O)c4ccc(NCC(=O)NO)c([N+](=O)[O-])c4)c(Oc4cnc5[nH]ccc5c4)c3)CC2)=C(c2ccc(Cl)cc2)C1`, for which the IC50 (on Histone deacetylase 1 [1]; in assay [3]) was more than 1000 nM in each case.
